6 compounds from ChEMBL document CHEMBL1811839, “Lindenane disesquiterpenoids with anti-HIV-1 activity from Chloranthus japonicus” (J Nat Prod, 2011) can be followed below.

For orientation: EC50 means the midpoint of the concentration-response curve. As a reminder, the CC50 is the concentration giving 50% cytotoxicity. A higher CC50 goes with lower toxicity to the cells.

Data set [1] concerns Human immunodeficiency virus 1. Kind of data set: Antiviral activity against Human immunodeficiency virus 1 NL 4.3 harboring reverse transcriptase Y181C mutant pseudotyped with VSV-G envelope co-transfected with luciferase gene infected in 293T cells assessed as inhibition of HIV1 replication administered 15 mins prior to infection measured after 48 hrs post infection by luciferase assay. The class given is functional, organism-based. Particulars: Human immunodeficiency virus 1, NL 4.3, HEK-293T. Summed up: (§1)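 VSV-G plasmid co-transfected with env-deficient pNL4-3.luc.R-E vector (wild-type, RT-K103N or RT-Y181C) into 293T cells by modified Ca3(PO4)2 method; medium changed 16 h post-transfection; virion supernatant harvested 48 h, 0.45 μm filtered, p24 ELISA-quantified and diluted to 0.2 ng p24/mL. Target 293T cells plated 6 × 10^4/well a day before; compounds in DMSO added 15 min before infection; luciferase in lysates read 48 h post-infection; EFV positive control.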

Data set [2] has as its system Human immunodeficiency virus 1. Nature of the data set: Antiviral activity against Human immunodeficiency virus 1 NL 4.3 harboring reverse transcriptase K103N mutant pseudotyped with VSV-G envelope co-transfected with luciferase gene infected in 293T cells assessed as inhibition of HIV1 replication administered 15 mins prior to infection measured after 48 hrs post infection by luciferase assay. To be noted: Human immunodeficiency virus 1, NL 4.3, HEK-293T. Format: functional, organism-based. Summed up:
as §1

Data set [3] can be described thus: Therapeutic index, ratio of CC50 for against human C8166 cells to EC50 for HIV-1. Format: cell-based. To be noted: read-out: Ratio CC50/EC50.
Data set [4] concerns Human immunodeficiency virus 1. Kind of data set: Antiviral activity against wild type Human immunodeficiency virus 1 NL 4.3 pseudotyped with VSV-G envelope co-transfected with luciferase gene infected in human 293T cells assessed as inhibition of HIV1 replication administered 15 mins prior to infection measured after 48 hrs post infection by luciferase assay. Format: functional, organism-based. To be noted: Human immunodeficiency virus 1, NL 4.3, HEK-293T. The method in brief:
as §1

A short description of data set [5]: Cytotoxicity against human C8166 cells by MTT assay. Format: cell-based. The method in brief: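 MTT assay on C8166 cells yielding CC50.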
Data set [6] relates to Human immunodeficiency virus 1. Kind of data set: Antiviral activity against Human immunodeficiency virus 1 assessed as inhibition of virus-induced cytopathic effects by cell based assay. Format: functional, organism-based. Summed up:
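HIV-1 cytopathic-effect inhibition assay yielding EC50; AZT positive control.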
For orientation: Cytopathic effects are the visible damage that an infection or toxin causes in cultured cells.

In the case of `O=C1Nc2ccc(Cl)cc2[C@@](C#CC2CC2)(C(F)(F)F)O1` [EFAVIRENZ], the EC50 was found to be 2 nM in data set [1] and 24 nM in data set [2].
With `COC(=O)/C(C)=C1\C(=O)[C@H](O)[C@]2(C)C3=C(C[C@@H]4[C@]5(OC(=O)C6=C5C[C@H]5[C@](O)(COC(=O)/C(C)=C/COC(=O)CCC(=O)OC6)[C@H]6C[C@H]6[C@]45C)[C@H]31)[C@H]1C[C@H]12` [SHIZUKAOL B], the selectivity ratio in data set [3] came to 14.4. In addition, the EC50 in data set [4] amounted to 220 nM; in data set [1] it was 500 nM; in data set [2] it was 470 nM; in data set [6] it was 1.4 nM. This compound also gave a CC50 in data set [5] of 20 nM.
As for `C/C=C(\C)C(=O)OCC1=C2C[C@H]3[C@H](O)[C@H]4C[C@H]4[C@]3(C)[C@@H]3C[C@@]4(O)C5=C(/C(=C(/C)C(=O)OC)C(=O)[C@H](O)[C@@]5(C)[C@@H]5C[C@@H]54)[C@]23OC1=O` [SHIZUKAOL C], in data set [3], the selectivity ratio was 5.56. For the same compound, the EC50 in data set [4] turned out to be 980 nM; in data set [1], 1000 nM; in data set [2], 1360 nM; in data set [6] it was 16 nM. The compound also registered a CC50 in data set [5] of 89 nM.
Consider `COC(=O)/C(C)=C1\C(=O)[C@H](O)[C@]2(C)C3=C(C[C@@H]4[C@]5(OC(=O)C6=C5C[C@H]5[C@](O)(COC(=O)/C=C(\C)COC(=O)CCC(=O)OC6)[C@H]6C[C@H]6[C@]45C)[C@H]31)[C@H]1C[C@H]12` [SHIZUKAOL F], for which the selectivity ratio in data set [3] worked out at 10.9. Moreover, the EC50 turned out to be 110 nM in data set [4], 4050 nM in data set [1], 3390 nM in data set [2] and 4.3 nM in data set [6]. In data set [5], this compound registered a CC50 of 47 nM.
With `COC(=O)/C(C)=C1\C(=O)[C@H](O)[C@]2(C)C3=C(C[C@@H]4[C@]5(OC(=O)C6=C5C[C@H]5[C@](O)(COC(=O)/C=C(\C)COC(=O)[C@@H](O)CC(=O)OC6)[C@H]6C[C@H]6[C@]45C)[C@H]31)[C@H]1C[C@H]12` [SHIZUKAOL H], the selectivity ratio in data set [3] worked out at 6.67. For the same compound, the 50% effective concentration (EC50) stood at 830 nM in data set [4], 860 nM in data set [1], 2350 nM in data set [2] and 3.3 nM in data set [6]. Further, the CC50 in data set [5] is 22 nM.
Take `Cc1cn([C@H]2C[C@H](N=[N+]=[N-])[C@@H](CO)O2)c(=O)[nH]c1=O` [ZIDOVUDINE]: in data set [3], the selectivity ratio is 1.02e+06.
